Results as given in ChEMBL document CHEMBL5724801, “EUbOPEN Chemogenomics Library - Multiplex” (2024).
Several values for one entry are separate records, joined by “and”; a condition that tells them apart may be missing. Equal values may be shown once.

Tests used:
Fibroblast = experiment: Multiplex assay against human fibroblast; assay type: toxicity, cell-based
Procedure, shortened: (§1)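 With compound added, live cells were imaged on a CQ1 microscope at 37°C and 5% CO2; staining with Hoechst33342, BioTracker Green Microtubule Cytoskeleton Dye, MitoTracker Red and Annexin V Alexa Fluor 680 had been done at seeding. The CellPathfinder machine-learning gating scheme split cells into Hoechst high-intensity objects or normal cells, normal cells into healthy, pyknosed or fragmented nuclei, and pyknosed cells into mitotic or apoptotic. The tubulin, mitochondrial-mass and membrane-permeability phenotypes are per cents of healthy-nucleus cells.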

HEK-293T = experiment: Multiplex assay against HEK293T; assay type: toxicity, cell-based; details: human; procedure, shortened: as §1
[1] = 12 h, 1 µM, compound concentration 1 uM
[2] = 12 h, 10 µM, compound concentration 10 uM
[3] = 24 h, 1 µM, compound concentration 1 uM
[4] = 24 h, 10 µM, compound concentration 10 uM
[5] = 48 h, 1 µM, compound concentration 1 uM
[6] = 48 h, 10 µM, compound concentration 10 uM

COC[C@@H](c1ccc(C(F)(F)F)cc1)N1CCN(C2(C)CCN(C(=O)c3c(C)ncnc3C)CC2)C[C@@H]1C.O=C(O)/C=C\C(=O)O [VICRIVIROC MALEATE]
Population Apoptotic (%) (Fibroblast; [1]): 36%
Population Fragmented Nuclei (%) (Fibroblast; [1]): 23%
Population Healthy Nuclei (%) (Fibroblast; [1]): 53% and 51%
Population Hoechst High Intensity Objects (%) (Fibroblast; [1]): 4%
Population Membrane Permeable-Phenotype (%) (Fibroblast; [1]): 2% and 5%
Population Mitochondria Different-Phenotype (%) (Fibroblast; [1]): 11% and 13%
Population Mitotic Cells (%) (Fibroblast; [1]): 63%
Population Normal (%) (Fibroblast; [1]): 95%
Population Pyknosed Nuclei (%) (Fibroblast; [1]): 22% and 25%
Population Tubulin-Different-Phenotype (%) (Fibroblast; [1]): 16% and 41%
Total Cell Count (Fibroblast; [1]): 138 and 190
Population Apoptotic (%) (Fibroblast; [2]): 58% and 33%
Population Fragmented Nuclei (%) (Fibroblast; [2]): 26% and 48%
Population Healthy Nuclei (%) (Fibroblast; [2]): 59% and 33%
Population Hoechst High Intensity Objects (%) (Fibroblast; [2]): 17% and 20%
Population Membrane Permeable-Phenotype (%) (Fibroblast; [2]): 2% and 12%
Population Mitochondria Different-Phenotype (%) (Fibroblast; [2]): 4%
Population Mitotic Cells (%) (Fibroblast; [2]): 41% and 66%
Population Normal (%) (Fibroblast; [2]): 82% and 79%
Population Pyknosed Nuclei (%) (Fibroblast; [2]): 14% and 18%
Population Tubulin-Different-Phenotype (%) (Fibroblast; [2]): 45% and 67%
Total Cell Count (Fibroblast; [2]): 208 and 186
Population Apoptotic (%) (Fibroblast; [3]): 66% and 30%
Population Fragmented Nuclei (%) (Fibroblast; [3]): 21% and 28%
Population Healthy Nuclei (%) (Fibroblast; [3]): 57% and 50%
Population Hoechst High Intensity Objects (%) (Fibroblast; [3]): 3%
Population Membrane Permeable-Phenotype (%) (Fibroblast; [3]): 1% and 8%
Population Mitochondria Different-Phenotype (%) (Fibroblast; [3]): 7% and 20%
Population Mitotic Cells (%) (Fibroblast; [3]): 33% and 69%
Population Normal (%) (Fibroblast; [3]): 96%
Population Pyknosed Nuclei (%) (Fibroblast; [3]): 20% and 21%
Population Tubulin-Different-Phenotype (%) (Fibroblast; [3]): 18% and 41%
Total Cell Count (Fibroblast; [3]): 138 and 204
Population Apoptotic (%) (Fibroblast; [4]): 73% and 42%
Population Fragmented Nuclei (%) (Fibroblast; [4]): 23% and 46%
Population Healthy Nuclei (%) (Fibroblast; [4]): 64% and 39%
Population Hoechst High Intensity Objects (%) (Fibroblast; [4]): 12% and 21%
Population Membrane Permeable-Phenotype (%) (Fibroblast; [4]): 0% and 8%
Population Mitochondria Different-Phenotype (%) (Fibroblast; [4]): 5% and 12%
Population Mitotic Cells (%) (Fibroblast; [4]): 26% and 57%
Population Normal (%) (Fibroblast; [4]): 87% and 78%
Population Pyknosed Nuclei (%) (Fibroblast; [4]): 11% and 14%
Population Tubulin-Different-Phenotype (%) (Fibroblast; [4]): 42% and 60%
Total Cell Count (Fibroblast; [4]): 196 and 183
Population Apoptotic (%) (Fibroblast; [5]): 59% and 53%
Population Fragmented Nuclei (%) (Fibroblast; [5]): 21% and 33%
Population Healthy Nuclei (%) (Fibroblast; [5]): 56% and 50%
Population Hoechst High Intensity Objects (%) (Fibroblast; [5]): 3% and 5%
Population Membrane Permeable-Phenotype (%) (Fibroblast; [5]): 0% and 9%
Population Mitochondria Different-Phenotype (%) (Fibroblast; [5]): 7% and 19%
Population Mitotic Cells (%) (Fibroblast; [5]): 40% and 46%
Population Normal (%) (Fibroblast; [5]): 96% and 95%
Population Pyknosed Nuclei (%) (Fibroblast; [5]): 21% and 15%
Population Tubulin-Different-Phenotype (%) (Fibroblast; [5]): 34% and 58%
Total Cell Count (Fibroblast; [5]): 127 and 180
Population Apoptotic (%) (Fibroblast; [6]): 73% and 53%
Population Fragmented Nuclei (%) (Fibroblast; [6]): 23% and 54%
Population Healthy Nuclei (%) (Fibroblast; [6]): 65% and 35%
Population Hoechst High Intensity Objects (%) (Fibroblast; [6]): 14% and 20%
Population Membrane Permeable-Phenotype (%) (Fibroblast; [6]): 0% and 9%
Population Mitochondria Different-Phenotype (%) (Fibroblast; [6]): 5% and 10%
Population Mitotic Cells (%) (Fibroblast; [6]): 26% and 46%
Population Normal (%) (Fibroblast; [6]): 85% and 79%
Population Pyknosed Nuclei (%) (Fibroblast; [6]): 10% and 9%
Population Tubulin-Different-Phenotype (%) (Fibroblast; [6]): 48% and 61%
Total Cell Count (Fibroblast; [6]): 206 and 193
Population Apoptotic (%) (HEK-293T; [1]): 46% and 45%
Population Fragmented Nuclei (%) (HEK-293T; [1]): 7%
Population Healthy Nuclei (%) (HEK-293T; [1]): 80%
Population Hoechst High Intensity Objects (%) (HEK-293T; [1]): 9% and 5%
Population Membrane Permeable-Phenotype (%) (HEK-293T; [1]): 0%
Population Mitochondria Different-Phenotype (%) (HEK-293T; [1]): 47% and 51%
Population Mitotic Cells (%) (HEK-293T; [1]): 53% and 54%
Population Normal (%) (HEK-293T; [1]): 90% and 94%
Population Pyknosed Nuclei (%) (HEK-293T; [1]): 12% and 11%
Population Tubulin-Different-Phenotype (%) (HEK-293T; [1]): 27% and 17%
Total Cell Count (HEK-293T; [1]): 406 and 387
Population Apoptotic (%) (HEK-293T; [2]): 44% and 62%
Population Fragmented Nuclei (%) (HEK-293T; [2]): 6% and 5%
Population Healthy Nuclei (%) (HEK-293T; [2]): 75% and 72%
Population Hoechst High Intensity Objects (%) (HEK-293T; [2]): 8% and 16%
Population Membrane Permeable-Phenotype (%) (HEK-293T; [2]): 0%
Population Mitochondria Different-Phenotype (%) (HEK-293T; [2]): 63% and 78%
Population Mitotic Cells (%) (HEK-293T; [2]): 55% and 37%
Population Normal (%) (HEK-293T; [2]): 91% and 83%
Population Pyknosed Nuclei (%) (HEK-293T; [2]): 18% and 21%
Population Tubulin-Different-Phenotype (%) (HEK-293T; [2]): 57% and 51%
Total Cell Count (HEK-293T; [2]): 315 and 265
Population Apoptotic (%) (HEK-293T; [3]): 30% and 31%
Population Fragmented Nuclei (%) (HEK-293T; [3]): 9%
Population Healthy Nuclei (%) (HEK-293T; [3]): 79% and 82%
Population Hoechst High Intensity Objects (%) (HEK-293T; [3]): 6% and 5%
Population Membrane Permeable-Phenotype (%) (HEK-293T; [3]): 0% and 1%
Population Mitochondria Different-Phenotype (%) (HEK-293T; [3]): 24%
Population Mitotic Cells (%) (HEK-293T; [3]): 69% and 68%
